The values below come from ChEMBL document CHEMBL1149885, “Active core structure of terfestatin A, a new specific inhibitor of auxin signaling” (Bioorg Med Chem, 2008).

Active and inactive are the calls of the source. The calls are words filed in the database; no cut-off is given here.

The assay deals with Arabidopsis. The assay can be described thus: Inhibition of indole-3-acetic acid-induced GUS reporter gene expression in Arabidopsis BA3 at 50 uM after 5 hrs. Format: functional, organism-based. In outline: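 Arabidopsis BA3::GUS seedlings (GUS under an auxin-responsive promoter) were grown vertically for 5 days under continuous light. They were moved into GM (0.5x MS salts, 1% sucrose, B5 vitamins, 0.2 g/L MES, pH 5.8) holding 50 µM derivative plus 1 µM IAA for 5 h. GUS was then stained histochemically with 1 mM X-Gluc at 37 °C for 3–4 h.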
For `CC(C)COc1c(-c2ccccc2)cc(O)c(-c2ccccc2)c1O`, the outcome was inactive.
The value for `COC(=O)c1ccc(-c2cc(O)c(-c3ccccc3)c(O)c2O[C@@H]2O[C@H](CO)[C@@H](O)[C@H](O)[C@H]2O)cc1` was “inactive”.
For `OC[C@H]1O[C@@H](Oc2cc(-c3ccccc3)c(O)cc2-c2ccccc2)[C@H](O)[C@@H](O)[C@@H]1O`, the outcome was Active.
The value for `COc1cc(-c2ccccc2)c(O[C@H]2O[C@@H](CO)[C@H](O)[C@@H](O)[C@@H]2O)c(O)c1-c1ccccc1` was “inactive”; that for `CCOC(=O)CCCCOc1ccc(-c2cc(O)c(-c3ccccc3)c(O)c2O[C@@H]2O[C@H](CO)[C@@H](O)[C@H](O)[C@H]2O)cc1` was “inactive”; that for `OC[C@H]1O[C@@H](Oc2c(-c3ccccc3)cc(O)c(-c3cccc4ccccc34)c2O)[C@H](O)[C@@H](O)[C@@H]1O` (single isomer, unassigned) was “inactive”.
Turning to `Oc1cc(-c2ccccc2)c(OCC2CCCCC2)c(O)c1-c1ccccc1`, the outcome was inactive.
The value for `CCCOc1c(-c2ccccc2)cc(O)c(-c2ccccc2)c1O` was “Active”.
The value for `Oc1cc(-c2ccccc2)c(OCC2CC2)c(O)c1-c1ccccc1` was “inactive”; that for `COc1c(O[C@@H]2O[C@H](CO)[C@@H](O)[C@H](O)[C@H]2O)c(-c2ccccc2)cc(O)c1-c1ccccc1` was “inactive”.
The entry for `CC(=O)OC[C@H]1O[C@@H](Oc2c(-c3ccccc3)cc(O)c(-c3ccccc3)c2O)[C@H](OC(C)=O)[C@@H](OC(C)=O)[C@@H]1OC(C)=O` is “inactive”; for `Cc1ccc(-c2c(O)cc(-c3ccccc3)c(O[C@@H]3O[C@H](CO)[C@@H](O)[C@H](O)[C@H]3O)c2O)cc1` it is “inactive”; for `CCCCCCOc1c(-c2ccccc2)cc(O)c(-c2ccccc2)c1O` it is “inactive”.
As for `CCCCOc1c(-c2ccccc2)cc(O)c(-c2ccccc2)c1O`, the result was Active.
For the molecule `CCCCOc1ccc(-c2c(O)cc(-c3ccccc3)c(O[C@@H]3O[C@H](CO)[C@@H](O)[C@H](O)[C@H]3O)c2O)cc1`, the result was inactive.
In the case of `CCCCCOc1c(-c2ccccc2)cc(O)c(-c2ccccc2)c1O`, the result was Active.
Take `Oc1cc(-c2ccccc2)c(OCCCCCl)c(O)c1-c1ccccc1`: the result was Active.
The entry for `OC[C@H]1O[C@@H](Oc2c(O)cc(O)cc2-c2ccccc2)[C@H](O)[C@@H](O)[C@@H]1O` is “inactive”; for `COCOc1c(-c2ccccc2)cc(O)c(-c2ccccc2)c1O` it is “Active”.
The value for `CCCCOc1ccc(-c2cc(O)c(-c3ccccc3)c(O)c2O[C@@H]2O[C@H](CO)[C@@H](O)[C@H](O)[C@H]2O)cc1` was “inactive”; that for `CCOc1c(-c2ccccc2)cc(O)c(-c2ccccc2)c1O` was “Active”.
The value for `OC[C@H]1O[C@@H](Oc2ccc(O)c(-c3ccccc3)c2O)[C@H](O)[C@@H](O)[C@@H]1O` was “inactive”.
